Measured values reported in ChEMBL document CHEMBL1137277, “Synthesis of highly substituted dibenzo[b,f]azocines and their evaluation as protein kinase inhibitors” (Bioorg Med Chem Lett, 2006).
Active and inactive are the calls of the source. No cut-off for these calls is given here.

Legend:
[1] = biological target: T1, cAMP-dependent protein kinase (PKA) (Homo sapiens, UniProt P22694+P17612+P22612); test: Inhibition of PKA-mediated phosphorylation of kemptide at 100 uM; assay type: protein assay
Procedure, shortened: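 PKA (41 µg/ml) with kemptide (10 µM) and compound at 100 µM in 40 mM Tris pH 7.5, 20 mM MgCl2, 0.1 mg/ml BSA; equilibrated 1 h. ATP added (1 µM); after 10 min, remaining ATP read by Kinase-Glo Plus luminescence. DMSO and no-kinase controls; means of two replicates.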

[2] = biological target: Protein kinase C (PKC) (Homo sapiens) (UniProt O94806+P41743+P17252+P05129+Q05655+P05771+Q05513+Q02156+P24723+Q15139+Q04759); test: Inhibition of PKC-mediated phosphorylation of neurogranin at 100 uM; assay type: protein assay
Procedure, shortened: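 PKC (0.33 µg/ml), neurogranin (20 µM), compound 100 µM in 20 mM Tris pH 7.5, 10 mM MgCl2, 0.1 mg/ml BSA, 250 µM EGTA, 400 µM CaCl2 plus lipid activator (phosphatidylserine, […], CaCl2); 1 h equilibration. DMSO and no-kinase controls; duplicate means.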

[3] = biological target: T1, cAMP-dependent protein kinase (PKA); test: Inhibition of PKA-mediated phosphorylation of kemptide

Row | Activity [1] | Activity [2] | IC50 [3] | Structure (SMILES)
1 | inactive | inactive |  | CCc1cccc2c1CNc1c(cccc1CCc1ccccc1)/C=C\2COc1ccccc1C(F)(F)F
2 | inactive | inactive |  | CCc1cccc2c1CNc1c(cccc1CCc1ccccc1)/C=C\2COc1ccccc1[N+](=O)[O-]
3 | inactive | inactive |  | CCc1cccc2c1CNc1c(cccc1CCc1ccccc1)/C=C\2COc1cccc([N+](=O)[O-])c1
4 | inactive | inactive |  | CCc1cccc2c1CNc1c(cccc1CCc1ccccc1)/C=C\2COc1ccccc1Cl
5 | inactive | inactive |  | CCc1cccc2c1CNc1c(cccc1CCc1ccccc1)/C=C\2COc1ccc(F)cc1
6 | inactive | inactive |  | CCc1cccc2c1CNc1c(cccc1CCc1ccccc1)/C=C\2COc1ccc(C(=O)OC)cc1
7 | inactive | inactive |  | CCc1cccc2c1CNc1c(cccc1CCc1ccccc1)/C=C\2COc1cccc(OC)c1
8 | inactive | inactive |  | CCc1cccc2c1CNc1c(cccc1CCc1ccccc1)/C=C\2COc1ccc(Cl)cc1
9 | inactive | inactive |  | CCc1cccc2c1CNc1c(cccc1CCc1ccccc1)/C=C\2COc1ccc([N+](=O)[O-])cc1
10 | inactive | inactive |  | CCc1cccc2c1CNc1c(cccc1CCc1ccccc1)/C=C\2COc1cccc(C(=O)OC)c1
11 | inactive | inactive |  | CCc1cccc2c1CNc1c(cccc1CCc1ccccc1)/C=C\2COc1ccccc1OC

Further lines, the compound ahead of its results:

Row | Structure (SMILES) | Activity [1] | Activity [2] | IC50 [3]
12 | CCc1cccc2c1CNc1c(cccc1CCc1ccccc1)/C=C\2COc1cccc(Cl)c1 | inactive | inactive | 
13 | CCc1cccc2c1CNc1c(cccc1CCc1ccccc1)/C=C\2COc1cccc(F)c1 | inactive | inactive | 
14 | CCc1cccc2c1CNc1c(cccc1CCc1ccccc1)/C=C\2COc1ccccc1C(=O)OC | inactive | inactive | 
15 | CCc1cccc2c1CNc1c(cccc1CCc1ccccc1)/C=C\2COc1ccc(OC)cc1 | inactive | inactive | 
16 | CCc1cccc2c1CNc1c(cccc1CCc1ccccc1)/C=C\2COc1ccccc1 | inactive | inactive | 
17 | CCc1cccc2c1CNc1c(cccc1CCc1ccccc1)/C=C\2COc1ccccc1NC(C)=O |  | inactive | 122 µM
18 | CCc1cccc2c1CNc1c(cccc1CCc1ccccc1)/C=C\2COc1cccc(C(F)(F)F)c1 | inactive | inactive | 
19 | CCc1cccc2c1CNc1c(cccc1CCc1ccccc1)/C=C\2COc1ccccc1F | inactive | inactive | 
